# High-throughput results: PubChem, Sanford-Burnham Center for Chemical Genomics
# bIAP act = bovine intestinal alkaline phosphatase activators, primary screen, biochemical, bovine IAP, CDP-star luminescence; alkaline phosphatase, intestinal [Bos taurus]; purified bovine IAP, 30 min; active compounds read high; fold of DMSO-control signal, blank-subtracted; activation factor at 20 µM; 200,000 tested, 0.17% active; AID 1016, 2008;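 active = activation factor of 2 or more at 20 µM, a signal rise over negative controls twice the positive control's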
# mIAP inh = inhibitors of mouse IAP, primary screen, biochemical, luminescence, uHTS; intestinal alkaline phosphatase [Mus musculus]; purified mouse IAP, CDP-Star luminescence, 30 min; inhibition, % at 10 µM; 330,000 tested, 0.2% active; AID 2806, 2010;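 active = inhibition of at least 40% at 10 µM in the primary screen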;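 note: plate controls were DMSO with enzyme for no effect and no enzyme wells for full effect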
# hIAP act = human IAP activators, primary screen, biochemical, luminescence, uHTS; purified human IAP, CDP-Star luminescence, 30 min; active compounds read high; 1 = vehicle-only enzyme, 0 = enzyme-free background; 330,000 tested, 0.16% active; AID 2524, 2010; activation factor at 10 µM;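 active = activation factor of the enzyme at least 2-fold when tested at 20 µM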
# Target sequence (P09923 whole entry, looked up): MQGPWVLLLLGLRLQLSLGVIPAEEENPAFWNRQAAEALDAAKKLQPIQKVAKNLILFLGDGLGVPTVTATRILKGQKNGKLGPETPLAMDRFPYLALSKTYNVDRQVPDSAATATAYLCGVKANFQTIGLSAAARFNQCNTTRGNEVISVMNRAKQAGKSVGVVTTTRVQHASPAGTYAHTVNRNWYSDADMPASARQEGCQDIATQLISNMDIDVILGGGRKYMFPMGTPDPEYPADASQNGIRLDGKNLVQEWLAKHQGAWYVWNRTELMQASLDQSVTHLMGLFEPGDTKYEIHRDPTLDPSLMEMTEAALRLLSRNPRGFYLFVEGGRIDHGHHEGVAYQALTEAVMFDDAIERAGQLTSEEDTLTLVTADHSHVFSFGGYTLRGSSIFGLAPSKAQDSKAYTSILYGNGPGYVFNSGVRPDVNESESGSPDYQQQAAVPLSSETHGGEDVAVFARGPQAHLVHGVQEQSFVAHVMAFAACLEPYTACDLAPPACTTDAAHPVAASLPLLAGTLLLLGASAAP
# bIAP inhibitor = bovine intestinal alkaline phosphatase inhibitors, primary screen, selectivity assay for TNAP inhibitor project, biochemical, bovine IAP, CDP-star luminescence | alkaline phosphatase, intestinal [Bos taurus] | purified bovine IAP, 30 min | inhibition, % at 20 µM | 190,000 tested, under 10 active | AID 1019, 2008;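 active = over 50% inhibition of intestinal alkaline phosphatase at 20 µM in the single-dose screen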
#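 System: Purified bovine intestinal alkaline phosphatase (IAP) enzyme | Input: IAP diluted 1/65,000,000 in the well | Also added: CDP-star chemiluminescent phosphatase substrate, 30 µM final | Dosing: 20 µM single dose | Times: Enzyme reaction for 30 min at room temperature | Detection: Luminescence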
# hIAP inh = human IAP inhibitors, primary screen, biochemical, luminescence, uHTS; Intestinal-type alkaline phosphatase (Homo sapiens), P09923; purified IAP, CDP-Star luminescence, 30 min; inhibition, % at 10 µM; 330,000 tested, 0.12% active; AID 2544, 2010;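 active = inhibition reaching a set limit with compound at 10 µM in the primary screen, cut at about 35% in these data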;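 note: plate controls were DMSO wells with enzyme for no effect and no-enzyme buffer wells for full effect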
# mIAP act = activators of mouse IAP, primary screen, biochemical, luminescence, uHTS; muIAP, CDP-Star luminescence, 30 min; active compounds read high; 1 = vehicle-only enzyme signal, 0 = enzyme-free wells; activation factor at 10 µM; AID 2805, 2010; 330,000 tested, 0.24% active;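 active = activation factor of at least 2 at 20 µM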
#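 Assay system: mouse IAP enzyme; reagent: chemiluminescent substrate CDP-Star; dosing: test compounds delivered from DMSO solution; schedule: 30 min at room temperature; measured by: luminescence from enzymatic CDP-Star hydrolysis; controls: DMSO-only wells and no-enzyme negative control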
# Starred values were filed as active, the others as inactive; i = inactive; . = no result given. Rows were chosen to be rich in hits. Some 0.79% of all compounds tested hit in one or more screens of this group.
SMILES,bIAP act,mIAP inh,hIAP act,bIAP inhibitor,hIAP inh,mIAP act
CCNc1ccc(S(=O)(=O)N(C)C)cc1NCC(=O)Nc1ccccc1F,0.9,2,1,9,-3,0.98
CCOCCCNC(=S)N1C2CCC1CC(NC(=O)Nc1ccc(C(=O)OCC)cc1)C2 (stereo not drawn),1.4,-120,1.4,-38,-38,2.2*
Cc1cccc(NC(=O)c2cn(-c3ccccc3)nc2-c2ccccc2)c1,0.9,-159,1.1,6,-9,2.6*
C[C@H](CO)N1C[C@H](C)[C@@H](CN(C)C(=O)Nc2ccc(C(F)(F)F)cc2)Oc2ccc(NC(=O)NC3CCCCC3)cc2C1=O,.,-212,1.2,.,-24,3.1*
CCOc1cc(/C=C2\CCC/C(=C\c3cc(Cl)c(O)c(OCC)c3)C2=O)cc(Cl)c1O,0.3,44*,0.79,.,21,0.56
Cc1ccccc1-c1cc(C(=O)NCc2cccc(Br)c2)n(CC2CC(c3cccnc3)=NO2)n1 (stereo not drawn),.,-100,1,.,-4,2*
Cc1cccc(C)c1NC1=NC2(CCCCC2)N=C(N)N1,1.2,-4,1.2,-20,-24,1
COC(=O)/C=C1\S/C(=N/NC(=O)c2ccccc2)NC1=O,1.2,16,1.3,-24,-30,0.84
Cc1oc(S(=O)(=O)N2CCCCC2)cc1NC(=O)Nc1ccc(Cl)cc1,.,-156,1.4,.,-35,2.6*
O=C(CSc1nnc(CCc2nc3ccccc3[nH]2)n1-c1ccccc1)NCc1ccco1,2.5*,-7,0.9,-151,10,1.1
Cc1nc(NC(=O)CSc2nnc(C3CC3)n2C)sc1C(=O)N(C)C,.,4,0.85,.,15,0.96
C=CCC[C@@H](Cc1ccc(F)cc1)C(=O)OCCNC(=O)[C@@H](CC=C)CC(=O)N[C@@H](CO)Cc1ccccc1,.,11,0.93,.,7,0.89
O=C(Nc1ccc(Oc2ccc(NC(=O)Nc3ccccc3Cl)cc2)cc1)Nc1ccccc1Cl,.,-102,1,.,-1,2*
C[C@H](CO)N1C[C@H](C)[C@H](CN(C)S(=O)(=O)c2cccs2)Oc2ccc(NC(=O)Nc3ccc4c(c3)OCO4)cc2CC1=O,.,-129,1,.,-2,2.3*
O=C1c2c(O)cc(O)cc2O[C@@]12c1c(cc(O)c3c1O[C@H](c1ccc(O)cc1)[C@@H](O)C3)O[C@@H]2c1ccc(O)cc1,1,41*,0.93,1,7,0.59
CN(C)/C=C/C(=O)c1cnc2n(c1=O)CCS2,1.1,-4,0.87,-12,13,1
Cc1nc2ncnn2c(C)c1Cc1ccc(Cl)cc1,1,-1,0.98,2,2,1
Cc1ccc(C(=O)Nc2ccncc2)cc1[N+](=O)[O-],.,3,1.2,.,-21,0.97
CC(C)(C)c1ccc(OC(=O)c2cccnc2)cc1,0.9,-4,1,6,-5,1
CCOc1ccc(NC(=O)CCC(=O)NNC(=O)COc2ccc(C)cc2Br)cc1,.,49*,2,.,-96,0.51
Cc1noc(C)c1S(=O)(=O)N1CCC(C(=O)N2CCN(c3ccc(Cl)cc3)CC2)CC1,0.9,-6,0.85,14,15,1.1
O=C(Nc1ccc(Cl)cc1)NC1CCCCC1,1.1,-16,1.1,-9,-9,1.2
CC1CCCN(C(=O)C2(NC(=O)Nc3cccc(F)c3)CCCCC2)C1 (stereo not drawn),1.6,-213,1.6,-61,-62,3.1*
CCc1cc2c(=O)oc(-c3ccccc3F)nc2s1,.,2,0.94,.,6,0.98
CCCCN(CCCC)C1=Nc2ccccc2N/C1=C(/C#N)C(=O)OCC,0.8,16,1,20,-3,0.84
SMILES,bIAP act,mIAP inh,hIAP act,bIAP inhibitor,hIAP inh,mIAP act
Cn1c(CNc2cccc(Cl)c2)nnc1SCC#N,0.8,1,0.91,16,9,0.99
Cc1ccc(C(=O)NC(NC(=O)c2ccc(C)cc2)C(Cl)Cl)cc1,0.7,-238,1.2,29,-16,3.4*
C#CCOCCOCCOCCNc1nc(N2CCN(C(=O)CCCCCCCCCCNC(=O)[C@@H](CCSC)n3cc(CCO)nn3)CC2)nc(N2CCN(C(=O)CCCCCCCCCCNC(=O)[C@H](CCSC)n3cc(CCO)nn3)CC2)n1,.,-164,0.88,.,12,2.6*
COc1ccc(C2=NOC(Cn3nc(-c4ccccc4)cc3C(=O)NCc3cccs3)C2)cc1 (stereo not drawn),.,-187,0.9,.,10,2.9*
CN(C)c1ccc(/C=C/c2ccc3ccccc3[n+]2C)cc1,0.8,42*,0.93,17,7,0.58
O=C(CCc1ccccc1)NNc1cc(N2CCCCC2)nc(N2CCCCC2)n1,0.9,-24,1.4,8,-43,1.2
Cc1cc(C(=O)C(=O)O)c(C)n1-c1ccc(Cl)c(Cl)c1,2.5*,-1,1.1,-146,-8,1
CC(C)CC1NC(=O)N(CC(=O)Nc2ccc(OCc3ccccc3)cc2)C1=O (stereo not drawn),.,-5,1.1,.,-7,1.1
O=C(N/N=C/c1cccs1)c1[nH]ncc1Br,.,4,1.3,.,-29,0.96
O=C1/C(=C\c2ccco2)SC(=S)N1Cc1ccccc1,0.9,57*,1.1,10,-7,0.43
O=C(COc1ccc(Cl)cc1Br)NC(=O)NCc1ccccc1,6.5*,-5,0.89,i,11,1
CCOC(=O)c1cnc(-c2ccc(C(F)(F)F)cn2)[nH]c1=O,.,-9,1.1,.,-12,1.1
Cc1nc(-c2ccc(C(F)(F)F)cc2)sc1C(=O)NN,.,12,1.1,.,-6,0.88
CCOC(=O)c1ccc(NC(=O)NC2CC3CCC(C2)N3Cc2nnnn2Cc2ccco2)cc1 (stereo not drawn),1.3,-124,1.5,-27,-53,2.2*
COc1ccc(OC)c(NC(=O)C2CCN(Cc3cnn(-c4ccccc4)c3-n3cccc3)CC2)c1,1.1,-10,0.97,-14,3,1.1
